Experimental data from ChEMBL document CHEMBL2163317, “Selective inhibition of the tumor marker aldo-keto reductase family member 1B10 by oleanolic acid” (J Nat Prod, 2011).
Calls of active or inactive are those of the source. The calls are words filed in the database; no cut-off is given here.

Legend:
[1] = target: T1, Aldo-keto reductase family 1 member B10 (Homo sapiens, UniProt O60218); assay: Inhibition of reductase activity of N-terminal 6His-tagged human AKR1B10 expressed in Escherichia coli BL21(DE3) assessed as pyridine-3-aldehyde reduction
Summary of the method: (§1)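 Forward reductase assay at 25 C with purified recombinant enzyme from E. coli BL21(DE3) pLysS. Buffer was 0.1 M potassium phosphate pH 7.4 with 0.1 mM NADPH and 0.2 mM pyridine-3-aldehyde. Rate read as NADPH absorbance change at 340 nm. IC50 reported as mean of at least three determinations. Selectivity is the AKR1B1 IC50 divided by the AKR1B10 IC50.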
Target sequence in this assay (O60218 whole entry): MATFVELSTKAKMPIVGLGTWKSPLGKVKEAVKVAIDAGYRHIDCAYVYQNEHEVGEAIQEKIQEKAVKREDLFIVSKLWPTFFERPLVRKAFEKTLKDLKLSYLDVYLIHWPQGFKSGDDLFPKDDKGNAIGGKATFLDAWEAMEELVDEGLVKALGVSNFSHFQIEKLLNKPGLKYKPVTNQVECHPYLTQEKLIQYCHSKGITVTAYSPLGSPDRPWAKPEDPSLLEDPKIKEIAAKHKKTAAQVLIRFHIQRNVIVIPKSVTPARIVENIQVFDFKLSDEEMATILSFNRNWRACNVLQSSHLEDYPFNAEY

[2] = target: Aldo-keto reductase family 1 member B1 (Homo sapiens, UniProt P15121); assay: Inhibition of reductase activity of N-terminal 6His-tagged human recombinant AKR1B1 expressed in Escherichia coli BL21(DE3) assessed as assessed as pyridine-3-aldehyde reduction; summary of the method: as §1
[3] = species: Homo sapiens; assay: Selectivity ratio of IC50 for human recombinant AKR1B1 to IC50 for human AKR1B10; summary of the method: as §1
[4] = target: T1, Aldo-keto reductase family 1 member B10; assay: Competitive inhibition of dehydrogenase activity of N-terminal 6His-tagged human AKR1B10 expressed in Escherichia coli BL21(DE3) assessed as NADP+-linked geraniol oxidation
Target sequence in this assay (O60218 whole entry): as above

[5] = target: Aldo-keto reductase family 1 member B10 (Homo sapiens, UniProt O60218, K125L); assay: Competitive inhibition of dehydrogenase activity of N-terminal 6His-tagged human AKR1B10 K125L mutant expressed in Escherichia coli BL21(DE3) assessed as NADP+-linked geraniol oxidation
Chain of Aldo-keto reductase family 1 member B10 (Homo sapiens, UniProt O60218, K125L) (O60218 whole entry K125L): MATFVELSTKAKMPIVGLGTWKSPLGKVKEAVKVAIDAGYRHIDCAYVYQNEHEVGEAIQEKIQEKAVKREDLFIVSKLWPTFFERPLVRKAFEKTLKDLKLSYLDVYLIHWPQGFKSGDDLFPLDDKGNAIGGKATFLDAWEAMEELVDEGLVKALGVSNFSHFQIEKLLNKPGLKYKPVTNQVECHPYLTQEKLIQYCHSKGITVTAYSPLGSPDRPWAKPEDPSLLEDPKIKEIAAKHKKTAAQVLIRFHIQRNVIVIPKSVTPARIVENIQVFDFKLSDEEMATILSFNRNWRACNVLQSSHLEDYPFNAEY

[6] = target: Aldo-keto reductase family 1 member B10 (Homo sapiens, UniProt O60218, V301L); assay: Competitive inhibition of dehydrogenase activity of N-terminal 6His-tagged human AKR1B10 V301L mutant expressed in Escherichia coli BL21(DE3) assessed as NADP+-linked geraniol oxidation
Chain of Aldo-keto reductase family 1 member B10 (Homo sapiens, UniProt O60218, V301L) (O60218 whole entry V301L): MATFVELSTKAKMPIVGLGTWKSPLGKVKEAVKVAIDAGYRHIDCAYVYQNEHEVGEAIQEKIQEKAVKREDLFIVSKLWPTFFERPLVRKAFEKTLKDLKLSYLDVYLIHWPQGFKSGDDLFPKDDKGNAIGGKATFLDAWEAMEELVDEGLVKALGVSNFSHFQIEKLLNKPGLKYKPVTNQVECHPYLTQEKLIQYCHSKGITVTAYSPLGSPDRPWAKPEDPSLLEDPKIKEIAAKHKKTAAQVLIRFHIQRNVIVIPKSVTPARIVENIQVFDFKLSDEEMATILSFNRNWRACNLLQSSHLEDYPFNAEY

[7] = target: Aldo-keto reductase family 1 member B10 (Homo sapiens, UniProt O60218, Q303S); assay: Competitive inhibition of dehydrogenase activity of N-terminal 6His-tagged human AKR1B10 Q303S mutant expressed in Escherichia coli BL21(DE3) assessed as NADP+-linked geraniol oxidation
Chain of Aldo-keto reductase family 1 member B10 (Homo sapiens, UniProt O60218, Q303S) (O60218 whole entry Q303S): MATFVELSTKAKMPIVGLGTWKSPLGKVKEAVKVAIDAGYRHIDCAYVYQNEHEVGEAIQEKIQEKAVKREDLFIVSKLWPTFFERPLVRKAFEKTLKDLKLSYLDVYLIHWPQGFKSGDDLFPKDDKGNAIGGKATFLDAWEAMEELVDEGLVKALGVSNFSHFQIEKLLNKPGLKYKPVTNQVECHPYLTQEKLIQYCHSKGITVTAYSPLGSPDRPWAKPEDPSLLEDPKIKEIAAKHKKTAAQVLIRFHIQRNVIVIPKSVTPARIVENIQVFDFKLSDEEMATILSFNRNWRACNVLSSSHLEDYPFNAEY

[8] = target: Aldo-keto reductase family 1 member B10 (Homo sapiens, UniProt O60218, W220Y); assay: Competitive inhibition of dehydrogenase activity of N-terminal 6His-tagged human AKR1B10 W220Y mutant expressed in Escherichia coli BL21(DE3) assessed as NADP+-linked geraniol oxidation
Chain of Aldo-keto reductase family 1 member B10 (Homo sapiens, UniProt O60218, W220Y) (O60218 whole entry W220Y): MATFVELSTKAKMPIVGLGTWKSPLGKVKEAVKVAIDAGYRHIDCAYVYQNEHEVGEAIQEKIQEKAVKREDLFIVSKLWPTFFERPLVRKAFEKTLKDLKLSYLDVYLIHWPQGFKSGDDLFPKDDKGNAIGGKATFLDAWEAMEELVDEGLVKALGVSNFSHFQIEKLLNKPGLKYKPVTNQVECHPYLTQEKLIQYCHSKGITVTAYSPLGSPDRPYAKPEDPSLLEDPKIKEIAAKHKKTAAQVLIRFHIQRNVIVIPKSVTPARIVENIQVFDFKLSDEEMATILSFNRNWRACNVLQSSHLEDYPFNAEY

[9] = target: T1, Aldo-keto reductase family 1 member B10; assay: Non-competitive inhibition of reductase activity of N-terminal 6His-tagged human AKR1B10 expressed in Escherichia coli BL21(DE3) assessed as pyridine-3-aldehyde reduction
Target sequence in this assay (O60218 whole entry, looked up): as the sequence (O60218 whole entry) above

[10] = target: T1, Aldo-keto reductase family 1 member B10; assay: Inhibition of N-terminal 6His-tagged human AKR1B10 overexpressed in human HeLa cells assessed as inhibition of […] at 1 uM pretreated for 2 hrs before [1-14C]farnesol challenge measured after 6 hrs; type: cell-based
Summary of the method: (§2)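 HeLa cells were transfected with a pGW1 plasmid carrying AKR1B10 cDNA. Culture was DMEM with 10% FBS at 37 C and 5% CO2. Cells were pretreated with inhibitor for 2 h, then incubated with 20 μM [1-14C] labelled substrate for 6 h. Inhibition of farnesal reduction is the mean of duplicate experiments.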
Target sequence in this assay (O60218 whole entry, looked up): as the sequence (O60218 whole entry) above

[11] = target: T1, Aldo-keto reductase family 1 member B10; assay: Inhibition of N-terminal 6His-tagged human AKR1B10 overexpressed in human HeLa cells assessed as inhibition of […] pretreated for 2 hrs before [1-14C]farnesol challenge measured after 6 hrs; type: cell-based; summary of the method: as §2
Target sequence in this assay (O60218 whole entry, looked up): as the sequence (O60218 whole entry) above

[12] = tested on: HT-29; assay: Cytotoxicity against human HT-29 cells at 30 uM after 96 hrs by trypan blue exclusion assay; type: functional, cell-based
[13] = tested on: HT-29; assay: Cytotoxicity against human HT-29 cells at 10 uM after 96 hrs by trypan blue exclusion assay; type: functional, cell-based
[14] = tested on: HT-29; assay: Cytotoxicity against human mitomycin C-resistant HT-29 cells assessed as growth inhibition after 96 hrs by trypan blue exclusion assay; type: functional, cell-based
[15] = tested on: HT-29; assay: Cytotoxicity against human HT-29 cells after 96 hrs by trypan blue exclusion assay; type: functional; conditions: HT-29, 96 h, read-out: LD50 (the source's name)
[16] = tested on: HT-29; assay: Inhibition of AKR1B10 mRNA expression in human HT-29 cells at 3 to 30 uM after 24 hrs by RT-PCR analysis; type: functional, cell-based
Summary of the method: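 HT29 cells were treated for 24 h with 3, 10 and 30 μM compound. Total RNA was then extracted, and AKR1B10 mRNA was analysed by reverse transcription-PCR.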

[17] = target: DNA polymerase beta (Homo sapiens, UniProt P06746); assay: Inhibition of DNA polymerase beta
[18] = target: Phospholipase A2 (Homo sapiens, UniProt P04054); assay: Inhibition of phospholipase A2
Chain of Phospholipase A2 (P04054 whole entry): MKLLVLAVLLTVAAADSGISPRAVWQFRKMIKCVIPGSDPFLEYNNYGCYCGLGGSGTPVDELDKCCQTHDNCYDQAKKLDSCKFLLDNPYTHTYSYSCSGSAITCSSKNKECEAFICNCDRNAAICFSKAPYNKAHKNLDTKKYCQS

SMILES	IC50 [1]	IC50 [2]	Ratio IC50 [3]	other results
C[C@H]1[C@H](C)CC[C@]2(C(=O)O)CC[C@]3(C)C(=CC[C@@H]4[C@@]5(C)CC[C@H](O)C(C)(C)[C@@H]5CC[C@]43C)[C@H]12 [URSOLIC ACID]	4 µM	41 µM	10	Ki [4]: 2 µM; Ki [5]: 2.8 µM; Ki [6]: 2.1 µM; Ki [7]: 3.7 µM; Ki [8]: 6 µM; inhibition [9]: Active
C[C@H](CCC(=O)O)[C@H]1CC[C@H]2[C@@H]3CC[C@@H]4C[C@@H](O)CC[C@]4(C)[C@H]3CC[C@]12C [ISOLITHOCHOLIC ACID]	–	–	–	Ki [1]: 0.015 µM
C[C@H]1[C@H](C)CC[C@]2(C(=O)O)CC[C@]3(C)C(=CC[C@@H]4[C@@]5(C)C[C@@H](O)[C@H](O)[C@@](C)(CO)[C@@H]5CC[C@]43C)[C@H]12 [ASIATIC ACID]	5.9 µM	34 µM	6	–
CC1(C)CC[C@]2(CO)CC[C@]3(C)C(=CC[C@@H]4[C@@]5(C)CC[C@H](O)C(C)(C)[C@@H]5CC[C@]43C)[C@@H]2C1 [ERYTHRODIOL]	30 µM	84 µM	3	–
C=C(C)[C@@H]1CC[C@]2(C(=O)O)CC[C@]3(C)[C@H](CC[C@@H]4[C@@]5(C)CC[C@H](O)C(C)(C)[C@@H]5CC[C@]43C)[C@@H]12 [BETULINIC ACID]	2 µM	11 µM	6	–
CC1(C)[C@@H](O)CC[C@]2(C)[C@H]3C(=O)C=C4[C@@H]5C[C@@](C)(C(=O)O)CC[C@]5(C)CC[C@@]4(C)[C@]3(C)CC[C@@H]12 [ENOXOLONE]	4.9 µM	280 µM	57	inhibition [10]: Active
COc1ccc2c(C(=S)N(C)CC(=O)O)cccc2c1C(F)(F)F [TOLRESTAT]	–	–	–	inhibition [11]: Active; Ki [1]: 0.05 µM; Activity [12]: Active
CC1(C)CC[C@]2(C(=O)O)CC[C@]3(C)C(=CC[C@@H]4[C@@]5(C)CC[C@H](O)C(C)(C)[C@@H]5CC[C@]43C)[C@@H]2C1 [OLEANOLIC_ACID]	–	124 µM	–	inhibition [10]: Active; Activity [13]: Active; growth inhibition (GI) [14]: Dose-dependent effect; Activity [12]: Active; CC50 [15]: 180 µM; inhibition [16]: inactive; IC50 [17]: 3 µM; IC50 [18]: 3 µM
CC1(C)CC[C@]2(C(=O)O)CC[C@]3(C)C(=CC[C@@H]4[C@@]5(C)C[C@@H](O)[C@H](O)C(C)(C)[C@@H]5CC[C@]43C)[C@@H]2C1 [MASLINIC ACID]	0.63 µM	72 µM	114	–
